Assay results reported in ChEMBL document CHEMBL1914438, “Synthesis and biological activity of novel N-cycloalkyl-(cycloalkylaryl)-2-[(3-R-2-oxo-2H-[1,2,4]triazino[2,3-c]quinazoline-6-yl)thio]acetamides” (2011).
Activity calls are given as the source filed them. No cut-off for these calls is given here.

Columns and labels:
[1] = tested on: Photobacterium leiognathi; assay: Antibacterial activity against Photobacterium leiognathi Sh1 at 0.1 to 0.25 ug/mL; type: functional, organism-based
[2] = tested on: Photobacterium leiognathi; assay: Antibacterial activity against Photobacterium leiognathi Sh1 assessed as inhibition of bacterial luminescence at 0.1 mg/mL after 10 mins by bioluminometry-based acute action test; type: functional; set-up: scale not given: the % may be the effect or the level left
Outline: (§1)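 Marine P. leiognathi Sh1 (Azov Sea shrimp isolate) diluted in chloride solution to 10^5 cells/mL; compounds suspended in DMSO mixed with 1 mL bacterial suspension. Acute test: 10 min at 25 °C, then bioluminescence measured by bioluminometer as % of compound-free control. Tetracycline reference.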

[3] = tested on: Photobacterium leiognathi; assay: Antibacterial activity against Photobacterium leiognathi Sh1 assessed as inhibition of bacterial luminescence at 0.25 mg/mL after 10 mins by bioluminometry-based acute action test; type: functional; set-up: scale not given: the % may be the effect or the level left; outline: as §1
[4] = tested on: Photobacterium leiognathi; assay: Antibacterial activity against Photobacterium leiognathi Sh1 assessed as inhibition of bacterial luminescence at 0.025 mg/mL after 10 mins by bioluminometry-based acute action test; type: functional; set-up: scale not given: the % may be the effect or the level left; outline: as §1
CAKI-1 = assay: Cytotoxicity against human Caki1 cells assessed as cell growth at 10^-5 M after 48 hrs by SRB assay; type: functional; settings: CAKI-1, 48 h, read-out: Activity
Outline: (§2)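 NCI 60-cell-line one-dose primary screen: cells inoculated and preincubated 24–48 h, then test agent added at a single 10^-5 M concentration for a further 48 h. Endpoint is sulforhodamine B protein staining read spectrophotometrically. Reported as percent growth relative to untreated control cells.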

Yamadazyma tenuis [5] = assay: Antifungal activity against Candida tenuis at 1 to 5 mg/mL after 48 to 72 hrs by stiff-plate agar-diffusion method; type: functional, organism-based
Outline: (§3)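 Fungal plates run by stiff-plate agar diffusion, substances applied to grooves at 5 mg/mL; 10^9 c.f.u./mL cells; incubation 48–72 h at 28–30 °C. Inhibition zone diameter scored (11–15 mm not sensitive, 16–25 mm sensitive, >25 mm highly sensitive). Nystatin standard; experiments done three times.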

[6] = tested on: Photobacterium leiognathi; assay: Antibacterial activity against Photobacterium leiognathi Sh1 assessed as inhibition of bacterial luminescence at 0.25 mg/mL after 10 mins by bioluminometry-based chronic action test; type: functional; set-up: scale not given: the % may be the effect or the level left
Outline: (§4)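 Chronic (growth plus luminescence) test with P. leiognathi Sh1 at 10^5 cells/mL in chloride solution, compounds added in DMSO. After 10 min at 25 °C, growth medium added at 1:50 and the mix incubated 16–18 h at 30 °C. Luminescence then measured by bioluminometer as % of untreated control. Tetracycline reference.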

Escherichia coli [7] = assay: Antibacterial activity against Escherichia coli at 1 to 5 mg/mL after 24 hrs by stiff-plate agar-diffusion method; type: functional, organism-based
Outline: (§5)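 Agar diffusion (stiff plate) with test substances at 5 mg/mL in grooves, allowed to diffuse into nutrient agar; inoculum 10^9 c.f.u./mL; bacteria incubated 24 h at 35 °C. Read-out: inhibition zone diameter (not sensitive 11–15 mm, sensitive 16–25 mm, highly sensitive >25 mm). Vancomycin and oxacillin as standards; three repeats.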

[8] = tested on: Photobacterium leiognathi; assay: Antibacterial activity against Photobacterium leiognathi Sh1 assessed as inhibition of bacterial luminescence at 0.1 mg/mL after 10 mins by bioluminometry-based chronic action test; type: functional; set-up: scale not given: the % may be the effect or the level left; outline: as §4
PC-3 = assay: Cytotoxicity against human PC3 cells assessed as cell growth at 10^-5 M after 48 hrs by SRB assay; type: functional; settings: PC-3, 48 h, read-out: Activity
Outline: (§6)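 NCI human tumor cell line panel from nine cancer types. Each line was inoculated and preincubated 24–48 h, then exposed to a single concentration (10^-5 M) for 48 h. Growth was read by sulforhodamine B protein staining, measured spectrophotometrically. Value reported as percent growth of treated cells relative to untreated controls.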

Mycobacterium [9] = assay: Antibacterial activity against Mycobacterium luteum at 1 to 5 mg/mL after 24 hrs by stiff-plate agar-diffusion method; type: functional, organism-based; outline: as §5
UO-31 = assay: Cytotoxicity against human UO31 cells assessed as cell growth at 10^-5 M after 48 hrs by SRB assay; type: functional; settings: UO-31, 48 h, read-out: Activity; outline: as §6
[10] = tested on: Photobacterium leiognathi; assay: Antibacterial activity against Photobacterium leiognathi Sh1 assessed as inhibition of bacterial luminescence at 0.025 mg/mL after 10 mins by bioluminometry-based chronic action test; type: functional; set-up: scale not given: the % may be the effect or the level left; outline: as §4
SNB-75 = assay: Cytotoxicity against human SNB75 cells assessed as cell growth at 10^-5 M after 48 hrs by SRB assay; type: functional; settings: SNB-75, 48 h, read-out: Activity; outline: as §6
Aspergillus niger [11] = assay: Antifungal activity against Aspergillus niger at 1 to 5 mg/mL after 48 to 72 hrs by stiff-plate agar-diffusion method; type: functional, organism-based; outline: as §3
CCRF-CEM = assay: Cytotoxicity against human CCRF-CEM cells assessed as cell growth at 10^-5 M after 48 hrs by SRB assay; type: functional; settings: read-out: Activity; outline: as §2
Staphylococcus aureus [12] = assay: Antibacterial activity against Staphylococcus aureus at 1 to 5 mg/mL after 24 hrs by stiff-plate agar-diffusion method; type: functional, organism-based; outline: as §5
Aspergillus niger [13] = assay: Antifungal activity against Aspergillus niger assessed as zone of inhibition at 0.1 mg/mL after 48 to 72 hrs by stiff-plate agar-diffusion method; type: functional; settings: read-out: DIZ
Yamadazyma tenuis [14] = assay: Antifungal activity against Candida tenuis assessed as zone of inhibition at 0.1 mg/mL after 48 to 72 hrs by stiff-plate agar-diffusion method; type: functional; settings: read-out: DIZ
Mycobacterium [15] = assay: Antibacterial activity against Mycobacterium luteum assessed as zone of inhibition at 0.1 mg/mL after 24 hrs by stiff-plate agar-diffusion method; type: functional; settings: read-out: DIZ
Yamadazyma tenuis [16] = assay: Antifungal activity against Candida tenuis assessed as zone of inhibition at 0.5 mg/mL after 48 to 72 hrs by stiff-plate agar-diffusion method; type: functional; settings: read-out: DIZ
Escherichia coli [17] = assay: Antibacterial activity against Escherichia coli assessed as zone of inhibition at 0.5 mg/mL after 24 hrs by stiff-plate agar-diffusion method; type: functional; settings: read-out: DIZ
Staphylococcus aureus [18] = assay: Antibacterial activity against Staphylococcus aureus assessed as zone of inhibition at 0.5 mg/mL after 24 hrs by stiff-plate agar-diffusion method; type: functional; settings: read-out: DIZ
Escherichia coli [19] = assay: Antibacterial activity against Escherichia coli assessed as zone of inhibition at 0.1 mg/mL after 24 hrs by stiff-plate agar-diffusion method; type: functional; settings: read-out: DIZ
Staphylococcus aureus [20] = assay: Antibacterial activity against Staphylococcus aureus assessed as zone of inhibition at 0.1 mg/mL after 24 hrs by stiff-plate agar-diffusion method; type: functional; settings: read-out: DIZ
Mycobacterium [21] = assay: Antibacterial activity against Mycobacterium luteum assessed as zone of inhibition at 0.5 mg/mL after 24 hrs by stiff-plate agar-diffusion method; type: functional; settings: read-out: DIZ
Aspergillus niger [22] = assay: Antifungal activity against Aspergillus niger assessed as zone of inhibition of late spore formation at 0.5 mg/mL after 48 to 72 hrs by stiff-plate agar-diffusion method; type: functional; settings: read-out: DIZ
Yamadazyma tenuis [23] = assay: Antifungal activity against Candida tenuis assessed as zone of inhibition at 0.01 mg/mL after 48 to 72 hrs by stiff-plate agar-diffusion method; type: functional
Outline: (§7)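 Fungi were tested by stiff-plate agar diffusion from a 10^9 c.f.u./mL inoculum. Compounds were placed in agar grooves and allowed to diffuse. Incubation was 48–72 h at 28–30 °C. Inhibition zone diameter was scored as not sensitive (11–15 mm), sensitive (16–25 mm) or highly sensitive (>25 mm). Nystatin was the standard. Experiments were done in triplicate.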

Mycobacterium [24] = assay: Antibacterial activity against Mycobacterium luteum assessed as zone of inhibition at 0.01 mg/mL after 24 hrs by stiff-plate agar-diffusion method; type: functional
Outline: (§8)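 Stiff-plate agar diffusion. Inoculum 10^9 c.f.u./mL. Compounds were streaked across grooves in the agar nutrient plate and left to diffuse. Plates were incubated 24 h at 35 °C. Read-out was inhibition zone diameter: 11–15 mm not sensitive, 16–25 mm sensitive, >25 mm highly sensitive. Vancomycin and oxacillin were the standards. Three repeats.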

Escherichia coli [25] = assay: Antibacterial activity against Escherichia coli assessed as zone of inhibition at 0.01 mg/mL after 24 hrs by stiff-plate agar-diffusion method; type: functional; outline: as §8
Aspergillus niger [26] = assay: Antifungal activity against Aspergillus niger assessed as zone of inhibition at 0.01 mg/mL after 48 to 72 hrs by stiff-plate agar-diffusion method; type: functional; outline: as §7
Staphylococcus aureus [27] = assay: Antibacterial activity against Staphylococcus aureus assessed as zone of inhibition at 0.01 mg/mL after 24 hrs by stiff-plate agar-diffusion method; type: functional; outline: as §8
[28] = in the assay text read “after 16 to 18 hrs” for “after 10 mins”

Row | Compound | Activity [2] [%] | Activity [3] [%] | Activity [4] [%] | Activity (Yamadazyma tenuis [5]) | Activity (Escherichia coli [7]) | Activity (Mycobacterium [9]) | Activity (Aspergillus niger [11]) | Activity (Staphylococcus aureus [12]) | Activity [6] [%] | Activity [8] [%] | Activity [10] [%] | also measured
1 | Cc1n[nH]c(-c2ccccc2N)nc1=O |  |  |  |  |  |  |  |  |  |  |  | Activity [1]: Active
2 | Cc1nn2c(SCC(=O)O)nc3ccccc3c2nc1=O | 0 | 0 | 66.7 | inactive | inactive | inactive | inactive | inactive |  |  |  | growth at 10 µM (CAKI-1): 96%; Activity [6, 28]: 0%; Activity [8, 28]: 61.5%; growth at 10 µM (PC-3): 84.5%; growth at 10 µM (UO-31): 87.1%; Activity [10, 28]: 36.4%; growth at 10 µM (SNB-75): 83.5%; growth at 10 µM (CCRF-CEM): 93.3%
3 | Cc1nn2c(SCC(=O)Nc3ccc(C45CC6CC(CC(C6)C4)C5)cc3)nc3ccccc3c2nc1=O | 65.71 | 32.86 | 90 |  |  |  |  |  | 50 | 94.57 | 86.96 | zone of inhibition at 100 µg/mL (Aspergillus niger [13]): 0 mm; zone of inhibition at 100 µg/mL (Yamadazyma tenuis [14]): 0 mm; zone of inhibition at 100 µg/mL (Mycobacterium [15]): 0 mm; zone of inhibition at 500 µg/mL (Yamadazyma tenuis [16]): 0 mm; zone of inhibition at 500 µg/mL (Escherichia coli [17]): 0 mm; zone of inhibition at 500 µg/mL (Staphylococcus aureus [18]): 0 mm; zone of inhibition at 100 µg/mL (Escherichia coli [19]): 0 mm; zone of inhibition at 100 µg/mL (Staphylococcus aureus [20]): 0 mm; zone of inhibition at 500 µg/mL (Mycobacterium [21]): 0 mm; zone of inhibition at 500 µg/mL (Aspergillus niger [22]): 21 mm
4 | Cc1nn2c(SCC(=O)NC34CC5CC(CC(C5)C3)C4)nc3ccccc3c2nc1=O | 0 | 0 | 36 | inactive | inactive | inactive | inactive | inactive | 0 | 1.88 | 25 | 
5 | CCC1C2CCC(C2)C1NC(=O)CSc1nc2ccccc2c2nc(=O)c(C)nn12 (centres undefined) | 104.17 | 62.5 | 91.67 | inactive | inactive | inactive | inactive | inactive |  |  |  | Activity [6, 28]: 86.11%; Activity [8, 28]: 93.06%; Activity [10, 28]: 90.28%
6 | Cc1ccc(-c2nn3c(SCC(=O)Nc4ccc(C56CC7CC(CC(C7)C5)C6)cc4)nc4ccccc4c3nc2=O)cc1 | 96.15 | 50 | 84.62 | inactive | inactive | inactive | inactive | inactive | 16 | 140 | 170 | 
7 | O=C(CSc1nc2ccccc2c2nc(=O)c(-c3ccccc3)nn12)NC12CC3CC(CC(C3)C1)C2 | 80.43 | 56.52 | 86.96 | inactive | inactive | inactive | inactive | inactive | 78.57 | 85.71 | 97.14 | 
8 | Cc1onc(-c2ccccc2)c1C(=O)N[C@@H]1C(=O)N2[C@@H]1SC(C)(C)[C@@H]2C(=O)O [OXACILLIN] |  |  |  |  |  |  |  |  |  |  |  | zone of inhibition at 10 µg/mL (Yamadazyma tenuis [23]; read-out: DIZ): 0 mm; zone of inhibition at 10 µg/mL (Mycobacterium [24]; read-out: DIZ): 0 mm; zone of inhibition at 10 µg/mL (Escherichia coli [25]; read-out: DIZ): 0 mm; zone of inhibition at 10 µg/mL (Aspergillus niger [26]; read-out: DIZ): 0 mm; zone of inhibition at 10 µg/mL (Staphylococcus aureus [27]; read-out: DIZ): 21 mm
9 | CN(C)[C@@H]1C(O)=C(C(N)=O)C(=O)[C@@]2(O)C(O)=C3C(=O)c4c(O)cccc4[C@@](C)(O)[C@H]3C[C@@H]12 [TETRACYCLINE] | 9.1 | 0 | 80.7 |  |  |  |  |  |  |  |  | Activity [6, 28]: 0%; Activity [8, 28]: 0%; Activity [10, 28]: 0%
10 | O=C(CSc1nc2ccccc2c2nc(=O)c(-c3ccccc3)nn12)Nc1ccc(C23CC4CC(CC(C4)C2)C3)cc1 | 80.88 | 54.41 | 102.94 | inactive | inactive | inactive | inactive | inactive | 66.25 | 111.25 | 118.75 | 
11 | NYSTATIN |  |  |  |  |  |  |  |  |  |  |  | inhibition zone (IZ) (Yamadazyma tenuis [23]): 24 mm; inhibition zone (IZ) (Mycobacterium [24]): 15 mm; inhibition zone (IZ) (Escherichia coli [25]): 0 mm; inhibition zone (IZ) (Aspergillus niger [26]): 25 mm; inhibition zone (IZ) (Staphylococcus aureus [27]): 11 mm
